Experiments:
Plasmodium falciparum [1] = experiment: Ratio of chloroquine IC50 to compound IC50 for chloroquine-resistant Plasmodium falciparum W2
[2] = Cytotoxicity against human K562 cells after 72 hrs by MTT assay; assay type: cell-based
In short: (§1)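 Cells were exposed to serial dilutions of compound for 72 h at 37 °C in 5% CO2. MTT was then added for another 3 h, and formazan was dissolved in SDS/DMF lysing buffer at pH 4.7. Absorbance was read at 550 nm against a 650 nm reference. […] Media: HMEC-1 in MCDB 131 with 10% FCS, EGF and hydrocortisone; K562 and WEHI 13 in RPMI 1640 with 10% FCS; HDF in DMEM with 10% FCS.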

Plasmodium falciparum [3] = experiment: Ratio of IC50 for chloroquine-resistant Plasmodium falciparum W2 to IC50 for chloroquine-sensitive Plasmodium falciparum D10
Plasmodium falciparum [4] = experiment: Antimalarial activity against chloroquine-sensitive Plasmodium falciparum D10 infected in human A+ RBC after 72 hrs by parasite LDH assay; assay type: functional, organism-based; details: D10, 72 h
In short: (§2)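 P. falciparum (D10 CQ-sensitive; W2 CQ-resistant) kept at 5% hematocrit in human A+ red cells in RPMI 1640 with 1% AlbuMax, hypoxanthine, 20 mM Hepes and glutamine, at 37 °C under 1% O2/5% CO2/94% N2. Asynchronous cultures (1–1.5% parasitaemia, 1% final hematocrit) were exposed to serial dilutions (final DMSO <1%) for 72 h. pLDH activity was read at OD650. IC50 given as mean ± SD of ≥3 experiments run in duplicate.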

[5] = Cytotoxicity against mouse WEHI13 cells after 72 hrs by MTT assay; assay type: cell-based
In short: as §1

[6] = Cytotoxicity against HMEC1 cells after 72 hrs by MTT assay; assay type: cell-based, HMEC-1; details: human
In short: as §1

Plasmodium falciparum [7] = experiment: Antimalarial activity against chloroquine-resistant Plasmodium falciparum W2 infected in human A+ erythrocytes after 72 hrs by parasite LDH assay; assay type: functional, organism-based; details: W2, 72 h
In short: as §2

Plasmodium falciparum [8] = experiment: Ratio of chloroquine IC50 to compound IC50 for chloroquine-sensitive Plasmodium falciparum D10
[9] = Distribution coefficient, log D of the compound at pH 7.4; assay type: physicochemical; details: octanol/water
[10] = Vacuolar accumulation ratio of the compound at pH 5.2; assay type: ADME
[11] = Octanol-water partition coefficient, log P of the compound; assay type: physicochemical
[12] = Lipid accumulation ratio of the compound at pH 7.4; assay type: physicochemical
[13] = Cytotoxicity against HDF after 72 hrs by MTT assay; assay type: cell-based; details: human
In short: as §1

[14] = Inhibition of beta-hematin formation assessed as molar equivalents by BHIA assay relative to hemin; assay type: functional

Compound | Ratio IC50 (Plasmodium falciparum [1]) | CC50 at 72 h [2] [µM] | Ratio IC50 (Plasmodium falciparum [3]) | IC50 (Plasmodium falciparum [4]) [µM] | CC50 at 72 h [5] [µM] | CC50 at 72 h [6] [µM] | IC50 (Plasmodium falciparum [7]) [µM] | Ratio IC50 (Plasmodium falciparum [8]) | logD [9] | Ratio [10] | logP [11] | Ratio [12] | CC50 at 72 h [13] [µM] | IC50 [14] [equivalents]
CCN(CC)Cc1cc(-c2ccc(F)cc2)n(Nc2ccnc3cc(Cl)ccc23)c1C | 5 | 2.36 | 1.3 | 0.0616 | 3.02 | 18.6 | 0.0798 | 0.5 | – | – | – | – | – | –
Cc1c(CN2CCCC2)cc(-c2ccc(F)cc2)n1Nc1ccnc2cc(Cl)ccc12 | 5.7 | 1.66 | 2.4 | 0.0326 | 2.71 | 10.1 | 0.0781 | 0.8 | 3.45 | 1548.8 | 4.86 | 2818.4 | – | –
Cc1c(CN2CCCC2)cc(-c2ccc(C(F)(F)F)cc2)n1Nc1ccnc2cc(Cl)ccc12 | 6.7 | 1.22 | 1 | 0.058 | 2.68 | 4.7 | 0.059 | 0.5 | 4.72 | 912 | 5.28 | 52480.8 | – | –
CCN(CC)Cc1cc(-c2ccc(C)cc2)n(Nc2ccnc3cc(Cl)ccc23)c1C | 6.4 | – | 1.7 | 0.0327 | 3.65 | 7.05 | 0.0554 | 0.6 | – | – | – | – | 10.3 | –
Cc1ccc(-c2cc(CN3CCCC3)c(C)n2Nc2ccnc3cc(Cl)ccc23)cc1 | 5.4 | – | 2.1 | 0.0307 | 4.48 | 7.15 | 0.0658 | 0.6 | 3.91 | 1862.1 | 5.19 | 8128.3 | 13.2 | 0.45
CCN(CC)Cc1cc(-c2ccc(N)cc2)n(Nc2ccnc3cc(Cl)ccc23)c1C | 0.9 | – | 5.8 | 0.0534 | – | – | 0.313 | 0.5 | – | – | – | – | – | –
Cc1c(CN2CCCC2)cc(-c2ccc(N)cc2)n1Nc1ccnc2cc(Cl)ccc12 | 0.5 | – | 10.6 | 0.0431 | – | – | 0.455 | 0.5 | 2.03 | 16982.4 | 4.38 | 107.1 | – | –
CCN(CC)Cc1cc(-c2ccc(Cl)cc2)n(CCCNc2ccnc3cc(Cl)ccc23)c1C | 2.3 | – | 6.9 | 0.026 | – | – | 0.18 | 0.7 | – | – | – | – | – | –
Cc1c(CN2CCCC2)cc(-c2ccc(Cl)cc2)n1CCCNc1ccnc2cc(Cl)ccc12 | 1.7 | – | 10.7 | 0.0227 | – | – | 0.243 | 0.8 | 2.35 | 24547.1 | 4.38 | 223.9 | – | 0.82
Cc1c(CN2CCCC2)cc(-c2ccc(Cl)cc2)n1Nc1ccnc2cc(Cl)ccc12 | – | – | 1.6 | – | 2.06 | 7.18 | – | – | 4.06 | 1513.6 | 5.17 | 11481.5 | – | 0.36
Cc1c(CN2CCCC2)cc(-c2ccccc2)n1Nc1ccnc2cc(Cl)ccc12 | – | 2.92 | 3.3 | – | 3.88 | 12.9 | – | – | 3.28 | 1698.2 | 4.6 | 1905.5 | – | 0.54
CCN(CC)Cc1cc(-c2ccccc2)n(Nc2ccnc3cc(Cl)ccc23)c1C | – | 3.62 | 1.4 | – | 4.38 | 16.7 | – | – | – | – | – | – | – | –
CCN(CC)Cc1cc(-c2ccc(Cl)cc2)n(Nc2ccnc3cc(Cl)ccc23)c1C | – | – | 1.6 | – | 1.45 | 5.81 | – | – | – | – | – | – | – | –
CCN(CC)CCCC(C)Nc1ccnc2cc(Cl)ccc12 (stereo unspecified) [CHLOROQUINE] | – | > 25 | – | – | > 38 | > 32 | – | – | – | – | – | – | > 38 | 1.27
